# Measured values: paper PMC3882305 (The Pediatric Infectious Disease Journal, 2013)
# Like-named read-outs stand apart in the source and are kept apart here.
# How the values were obtained:
# [1] = study APV20003, cited from earlier work
# [2] = Steady-state plasma APV/RTV/FPV pharmacokinetics in HIV-1-infected children; format: in vivo
# How it was run: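 Dosing used FPV 50 mg/mL oral suspension or 700 mg tablets (≥39 kg), with RTV 80 mg/mL solution or 100 mg capsules (≥33 kg). At week 2, intensive sampling was taken at 0, 1, 2, 4, 6, 8 and 12 h postdose, plus predose samples every 4–12 weeks. Noncompartmental AUC(0–τ), Cmax, Cτ and CL/F were calculated; actual dose had to be within 10% of nominal. Log-transformed mixed-effect ANOVA gave geometric LS mean ratios (90% CI) versus historical healthy adults on FPV 1400 mg BID (n=190) or FPV/RTV 700/100 mg BID (n=159).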
# HIV-1 [3] = experiment: Antiviral response: plasma HIV-1 RNA <400 copies/mL, ITT; format: in vivo, HIV-1–infected children
# How it was run: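 Children aged 2–18 years received twice-daily FPV ± RTV plus 2 or 3 active NRTIs, with plasma HIV-1 RNA measured every 4–12 weeks. The ITT (exposed) population was all subjects with ≥1 documented dose. In the snapshot analysis, response at each visit was taken from the last HIV-1 RNA within the visit window. Missing data counted as nonresponse, as did switching or adding background ART, unless toxicity-driven before week 2.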
# [4] = Safety: adverse events, laboratory abnormalities, growth; format: in vivo, HIV-1–infected children; settings: for subjects with at least 1 drug-related AE: 2- to <6-year olds (FPV/RTV 2/19; FPV 12/20); for change in median height and weight Z scores: week 48; for subjects with an AE leading to permanent discontinuation of study drug and withdrawal from the study: whole treatment group; for subjects reporting AEs: whole treatment group (FPV 19/20; FPV/RTV 83/89); for subjects with at least 1 drug-related grade 2–4 AE: whole treatment group (FPV/RTV 10/89; FPV 2/20)
# How it was run: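 AEs, growth parameters, hematology and clinical chemistry including a lipid panel were assessed every 4–12 weeks, with follow-up 4 weeks after withdrawal. Severity was graded by the DAIDS Toxicity Table (2004). All study drug was stopped for grade 3/4 AE or toxicity unless clearly unrelated.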
# CD4+ cell = CD4+ cell response; format: in vivo, HIV-1–infected children; settings: week 48; for median CD4+ cell count change from baseline / median percentage CD4+ cell count change from baseline: whole treatment group
# How it was run: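 Lymphocyte subsets were monitored every 4–12 weeks in children given twice-daily FPV ± RTV with an NRTI background, with visits at weeks 2, 4, 8, 12, 16, 24, 36 and 48. CD4+ cell count and CD4+ percentage at week 48 were expressed as change from baseline and summarized as medians.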
# HIV [5] = settings: once-daily, cited from earlier work
# HIV [6] = settings: mostly PI-experienced, aged 6 to 17 years; time to loss of virologic response; cited from earlier work
# HIV-1 [7] = settings: ITT (missing = failure), cited from earlier work
# [8] = 2- to <6-year olds (FPV 10/20, all grade 1; FPV/RTV 1/19, grade 2)
compound,measurement,setting,value
"CC(C)CN(C[C@@H](OP(=O)(O)O)[C@H](Cc1ccccc1)NC(=O)O[C@H]1CCOC1)S(=O)(=O)c1ccc(N)cc1 [FPV, Fosamprenavir]",APV exposures compared with adults receiving FPV/RTV 1400/200 mg QD,"[1]; 6- to 18-year-old children, 30/6 mg/kg QD",comparable
same,plasma amprenavir exposures compared with 1400 mg twice-daily in adults,"[2]; 30 mg/kg twice-daily, 2- to <6-year olds",higher
same,samples with undetectable plasma FPV prodrug concentrations,[2]; plasma,98%
same,subjects with HIV-1 RNA <400 copies/mL at week 48,"HIV-1 [3]; FPV treatment group (PI-naïve, 2 to <6 yr), snapshot analysis",60%
same,incidence of drug-related vomiting,[4]; [8],50%
same,subjects with at least 1 drug-related AE,[4],60%
same,"grade 3/4 hypertriglyceridemia, raised total cholesterol or raised low density lipoprotein cholesterol",[4]; FPV group,no grade 3/4 reports
same,change in median height and weight Z scores,[4],Small increases
same,subjects with an AE leading to permanent discontinuation of study drug and withdrawal from the study,[4],none
same,subjects reporting AEs,[4],95%
same,subjects with at least 1 drug-related grade 2–4 AE,[4],10%
same,median CD4+ cell count change from baseline,CD4+ cell,340 cells/mm^3
same,median percentage CD4+ cell count change from baseline,CD4+ cell,8%
"CC(C)c1nc(CN(C)C(=O)N[C@H](C(=O)N[C@@H](Cc2ccccc2)C[C@H](O)[C@H](Cc2ccccc2)NC(=O)OCc2cncs2)C(C)C)cs1 [RTV, ritonavir]",plasma RTV Cτ,"[2]; RTV 3 mg/kg BID in combination with FPV, across the age groups",higher
"COC(=O)N[C@H](C(=O)N[C@@H](Cc1ccccc1)[C@@H](O)CN(Cc1ccc(-c2ccccn2)cc1)NC(=O)[C@@H](NC(=O)OC)C(C)(C)C)C(C)(C)C [RTV-boosted atazanavir, atazanavir]",response rate for HIV RNA <400 copies/mL at week 48,HIV [5]; ART-experienced 6- to <18-year olds (8/25),32%
same,response rate for HIV RNA <400 copies/mL at week 48,HIV [5]; ART-naïve 6- to <18-year olds (14/16),88%
"CC(C)CN(C[C@@H](O)[C@H](Cc1ccccc1)NC(=O)O[C@H]1CO[C@H]2OCC[C@H]21)S(=O)(=O)c1ccc(N)cc1 [RTV-boosted darunavir, darunavir]",children achieving a viral load of <400 copies/mL at week 48,HIV [6],59%
fosamprenavir/ritonavir [FPV/RTV],lower APV exposure than adults receiving FPV/RTV 1400/200 mg QD,"[1]; 2- to <6-year-old children, FPV/RTV 30/6 mg/kg QD",~ 28%
same,APV AUC(0–τ) and Cmax compared with adults receiving FPV/RTV 700/100 mg BID,"[2]; FPV/RTV 15/3 mg/kg BID, 6- to <12-year olds and 12- to 18-year olds",lower
same,"higher plasma APV AUC(0–τ), Cmax and Cτ values than historical adults receiving FPV/RTV 700/100 mg BID","[2]; FPV/RTV 23/3 mg/kg BID, 2- to <6-year olds",approximately 50%
same,plasma APV exposures compared with the historical adult population,"[2]; FPV/RTV 700/100 mg BID, 12- to 18-year-old subjects ≥39 kg",similar
same,subjects with HIV-1 RNA <400 copies/mL at week 48,HIV-1 [3]; 2- to <6-year olds (14/19),74%
same,subjects with HIV-1 RNA <400 copies/mL at week 48,HIV-1 [3]; 6- to <12-year-old (16/30),53%
same,subjects with HIV-1 RNA <400 copies/mL at week 48,HIV-1 [3]; 12- to 18-year-old (25/40),63%
same,subjects with HIV-1 RNA <400 copies/mL at week 48,"HIV-1 [3]; ART-naïve subjects, snapshot analysis",83%
same,subjects with HIV-1 RNA <400 copies/mL at week 48,"HIV-1 [3]; PI-experienced subjects, snapshot analysis",48%
same,subjects with HIV-1 RNA <400 copies/mL at week 48,"HIV-1 [3]; PI-naïve/NRTI-experienced subjects, snapshot analysis",65%
same,subjects with HIV-1 RNA <400 copies/mL at week 48,"HIV-1 [3]; range across age groups, intent-to-treat [exposed], snapshot analysis",53–74%
same,incidence of drug-related vomiting,[4]; [8],5%
same,subjects with at least 1 drug-related AE,[4],11%
same,incidence of drug-related vomiting,[4]; 6- to <12-year olds (9/30; 7 grade 1 and 2 grade 2),30%
same,subjects with drug-related AEs,[4]; 6- to <12-year olds (13/30),43%
same,AEs leading to permanent discontinuation of study drug,[4]; 6- to <12-year olds (hypertriglyceridemia),1
same,incidence of drug-related vomiting,"[4]; 12- to 18-year olds (3/40, all grade 1)",8%
same,subjects with drug-related AEs,[4]; 12- to 18-year olds (15/40),38%
same,AEs leading to permanent discontinuation of study drug,[4]; 12- to 18-year olds (adverse drug reaction and pyelonephritis),2
same,grade 3/4 hypertriglyceridemia,[4]; FPV/RTV group,no reports
same,grade 2–4 diarrhea,[4]; FPV/RTV group (2/89),2%
same,grade 3 increases in total cholesterol,[4]; FPV/RTV group (2 subjects),5%
same,grade 2–4 vomiting,[4]; FPV/RTV group (3/89),3%
same,grade 3 increases in low density lipoprotein cholesterol,[4]; FPV/RTV group (4 subjects),9%
same,drug-related nausea,[4]; adolescent group (6/40),15%
same,drug-related diarrhea,[4]; adolescent group (7/40),18%
same,change in median height and weight Z scores,[4],Small increases
same,subjects with an AE leading to permanent discontinuation of study drug and withdrawal from the study,[4],Four
same,subjects reporting AEs,[4],93%
same,subjects with at least 1 drug-related grade 2–4 AE,[4],11%
same,median CD4+ cell count change,CD4+ cell; 2- to <6-year olds,174 cells/mm^3
same,percentage CD4+ cell count change,CD4+ cell; 2- to <6-year olds,10%
same,median CD4+ cell count change,CD4+ cell; 6- to <12-year olds,210 cells/mm^3
same,percentage CD4+ cell count change,CD4+ cell; 6- to <12-year olds,7%
same,median CD4+ cell count change,CD4+ cell; 12- to 18-year olds,140 cells/mm^3
same,percentage CD4+ cell count change,CD4+ cell; 12- to 18-year olds,7%
same,median CD4+ cell count change from baseline,CD4+ cell,190 cells/mm^3
same,median percentage CD4+ cell count change from baseline,CD4+ cell,8%
lopinavir (LPV)/RTV [LPV/RTV],subjects with HIV-1 RNA <400 copies/mL after 48 weeks,HIV-1 [7]; ART-naïve,88%
same,subjects with HIV-1 RNA <400 copies/mL after 48 weeks,HIV-1 [7]; PI-experienced/NRTI-experienced,58%
same,subjects with HIV-1 RNA <400 copies/mL after 48 weeks,HIV-1 [7]; PI-naïve/NRTI-experienced,84%
